From ChEMBL document CHEMBL1157638, “Fluorescent epigenetic small molecule induces expression of the tumor suppressor ras-association domain family 1A and inhibits human prostate xenograft” (J Med Chem, 2010)
Activity calls are given as the source filed them. No cut-off for these calls is given here.

How the values were obtained:
LOX IMVI = test: Growth inhibition of human LOXIMVI cells assessed as cell growth at 1 uM relative to untreated control; type: functional; settings: read-out: Activity
KM12 = test: Growth inhibition of human KM12 cells assessed as cell growth at 10 uM relative to untreated control; type: functional; settings: read-out: Activity
ACHN = test: Growth inhibition of human ACHN cells assessed as cell growth at 10 uM relative to untreated control; type: functional; settings: read-out: Activity
OVCAR-3 = test: Growth inhibition of human OVCAR-3 cells assessed as cell growth at 10 nM relative to untreated control; type: functional; settings: read-out: Activity
[1] = biological target: DNA (cytosine-5)-methyltransferase 3A (Homo sapiens) (UniProt Q9Y6K1); test: Binding affinity to DNMT3a in human PC3 cells cytoplasm at 5 uM after 6 hrs by antibody staining; type: cell-based; settings: PC-3
DNA (cytosine-5)-methyltransferase 3A (Homo sapiens), sequence (Q9Y6K1 whole entry, looked up): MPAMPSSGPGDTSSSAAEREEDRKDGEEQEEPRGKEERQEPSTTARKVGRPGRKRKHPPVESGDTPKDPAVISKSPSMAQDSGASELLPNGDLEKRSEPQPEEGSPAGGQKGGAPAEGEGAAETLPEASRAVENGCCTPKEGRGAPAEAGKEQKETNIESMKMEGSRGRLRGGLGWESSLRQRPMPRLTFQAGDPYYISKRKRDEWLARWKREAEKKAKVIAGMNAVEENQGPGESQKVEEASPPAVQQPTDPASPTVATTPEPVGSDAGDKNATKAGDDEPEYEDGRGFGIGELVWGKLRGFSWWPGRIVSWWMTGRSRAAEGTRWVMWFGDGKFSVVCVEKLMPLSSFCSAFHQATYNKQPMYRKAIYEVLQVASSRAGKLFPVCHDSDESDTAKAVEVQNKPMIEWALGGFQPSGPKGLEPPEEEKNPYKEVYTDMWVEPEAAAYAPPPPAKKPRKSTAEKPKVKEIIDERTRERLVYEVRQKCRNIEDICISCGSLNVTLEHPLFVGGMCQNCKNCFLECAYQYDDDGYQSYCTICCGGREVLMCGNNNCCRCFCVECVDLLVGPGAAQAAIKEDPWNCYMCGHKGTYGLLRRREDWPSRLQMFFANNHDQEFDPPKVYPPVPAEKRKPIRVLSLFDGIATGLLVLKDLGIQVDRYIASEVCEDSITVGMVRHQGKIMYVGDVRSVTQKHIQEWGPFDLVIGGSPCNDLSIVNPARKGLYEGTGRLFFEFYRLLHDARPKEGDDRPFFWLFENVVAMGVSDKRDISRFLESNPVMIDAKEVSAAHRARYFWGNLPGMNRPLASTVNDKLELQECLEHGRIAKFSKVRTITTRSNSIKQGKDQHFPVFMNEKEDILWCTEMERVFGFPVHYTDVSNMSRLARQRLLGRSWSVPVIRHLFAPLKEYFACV
Procedure, shortened: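 PC-3 cells were plated overnight on fibronectin/[…]-coated slides and treated with 5 μM compound or DMSO for 1-6 h. Cells were PBS-washed, fixed in 4% formaldehyde, and stained with propidium iodide (nuclei) and anti-DNMT3a or anti-DNMT3b antibody. The compound was excited at 725 nm by multiphoton laser and imaged through a 500-550 nm filter by confocal microscopy.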

SK-OV-3 = test: Growth inhibition of human SKOV3 cells assessed as cell growth at 10 nM relative to untreated control; type: functional; settings: read-out: Activity
NCI-H226 = test: Growth inhibition of human NCI-H226 cells assessed as cell growth at 10 nM relative to untreated control; type: functional; settings: read-out: Activity
OVCAR-8 = test: Growth inhibition of human OVCAR8 cells assessed as cell growth at 1 nM relative to untreated control; type: functional; settings: read-out: Activity
MDA-MB-231 [2] = test: Growth inhibition of human MDA-MB-231 cells assessed as cell growth at 10 nM relative to untreated control; type: functional; settings: read-out: Activity
COLO 205 = test: Growth inhibition of human COLO205 cells assessed as cell growth at 10 uM relative to untreated control; type: functional; settings: read-out: Activity
Procedure, shortened: (§1)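 Run externally at the National Cancer Institute as a 59-cell-line panel screen, with concentrations up to 100 μM. Growth was scored relative to control, where negative growth or total cell kill was possible. Data are in the Supporting Information.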

PC-3 [3] = test: […] in RASSF1A gene expression in human PC3 cells at 5 uM after 3 days hrs by RT-PCR; type: functional, cell-based
SR [4] = test: Growth inhibition of human SR cells assessed as cell growth at 10 uM relative to untreated control; type: functional; settings: read-out: Activity
[5] = Growth inhibition of human […] cells assessed as cell growth at 10 uM relative to untreated control; type: functional; settings: read-out: Activity
NCI-H460 = test: Growth inhibition of human NCI-H460 cells assessed as cell growth at 100 nM relative to untreated control; type: functional; settings: read-out: Activity
PC-3 [6] = test: Growth inhibition of human PC3 cells assessed as cell growth at 1 nM relative to untreated control; type: functional; settings: read-out: Activity
SNB-75 [7] = test: Growth inhibition of human SNB75 cells; type: functional
SNB-75 [8] = test: Growth inhibition of human SNB75 cells assessed as cell growth at 10 uM relative to untreated control; type: functional; settings: read-out: Activity
DU-145 = test: Growth inhibition of human DU145 cells assessed as cell growth at 100 nM relative to untreated control; type: functional; settings: read-out: Activity; procedure, shortened: as §1
HL-60(TB) [9] = test: Growth inhibition of human HL-60(TB) cells assessed as cell growth at 100 nM relative to untreated control; type: functional; settings: read-out: Activity
CAKI-1 [10] = test: Growth inhibition of human Caki1 cells assessed as cell growth at 1 uM relative to untreated control; type: functional; settings: read-out: Activity; procedure, shortened: as §1
OVCAR-4 = test: Growth inhibition of human OVCAR4 cells assessed as cell growth at 10 nM relative to untreated control; type: functional; settings: read-out: Activity
HL-60(TB) [11] = test: Growth inhibition of human HL-60(TB) cells assessed as cell growth at 1 nM relative to untreated control; type: functional; settings: read-out: Activity
M14 [12] = test: Growth inhibition of human M14 cells assessed as cell growth at 10 nM relative to untreated control; type: functional; settings: read-out: Activity
SW-620 [13] = test: Growth inhibition of human SW620 cells assessed as cell growth at 10 uM relative to untreated control; type: functional; settings: read-out: Activity
SR [14] = test: Growth inhibition of human SR cells; type: functional
SW-620 [15] = test: Growth inhibition of human SW620 cells assessed as cell growth at 10 nM relative to untreated control; type: functional; settings: read-out: Activity
IGROV-1 = test: Growth inhibition of human IGROV1 cells assessed as cell growth at 1 nM relative to untreated control; type: functional; settings: read-out: Activity
PC-3 [16] = test: Growth inhibition of human PC3 cells after 24 hrs by trypan blue exclusion method; type: functional; settings: PC-3, 24 h
Procedure, shortened: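 PC-3 cells grown in phenol red-free IMEM with 10% FBS, 2 mM glutamine and penicillin/streptomycin at 37 °C, 5% CO2. Seeded in triplicate at 1.5 × 10⁴ cells/well. After 24 h, treated with DMSO vehicle or 1, 5, 15, 30 or 60 μM compound for 24 h. Cells trypsinized, stained with 0.4% trypan blue, and live and dead cells counted by hemocytometer. Mean ± SEM of three independent observations.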

CAKI-1 [17] = test: Growth inhibition of human Caki1 cells assessed as cell growth at 100 nM relative to untreated control; type: functional; settings: read-out: Activity; procedure, shortened: as §1
MDA-MB-231 [18] = test: Growth inhibition of human MDA-MB-231 cells assessed as cell growth at 10 uM relative to untreated control; type: functional; settings: read-out: Activity
[19] = Growth inhibition of human […] cells assessed as cell growth at 10 nM relative to untreated control; type: functional; settings: read-out: Activity
SNB-19 = test: Growth inhibition of human SNB19 cells assessed as cell growth at 10 nM relative to untreated control; type: functional; settings: read-out: Activity
OVCAR-5 = test: Growth inhibition of human OVCAR5 cells assessed as cell growth at 100 nM relative to untreated control; type: functional; settings: read-out: Activity
MCF7 [20] = test: Growth inhibition of human MCF7 cells assessed as cell growth at 10 uM relative to untreated control; type: functional; settings: read-out: Activity
NCI/ADR-RES = test: Growth inhibition of human NCI/ADR-RES cells assessed as cell growth at 1 nM relative to untreated control; type: functional; settings: read-out: Activity
T47D = test: Growth inhibition of human T47D cells assessed as cell growth at 100 nM relative to untreated control; type: functional; settings: read-out: Activity
HCT-116 = test: Growth inhibition of human HCT116 cells assessed as cell growth at 1 uM relative to untreated control; type: functional; settings: read-out: Activity; procedure, shortened: as §1
SK-MEL-28 = test: Growth inhibition of human SK-MEL-28 cells assessed as cell growth at 1 nM relative to untreated control; type: functional; settings: read-out: Activity
CCRF-CEM = test: Growth inhibition of human CCRF-CEM cells assessed as cell growth at 10 nM relative to untreated control; type: functional; settings: read-out: Activity
786-0 = test: Growth inhibition of human 786-0 cells assessed as cell growth at 10 nM relative to untreated control; type: functional; settings: read-out: Activity
M14 [21] = test: Growth inhibition of human M14 cells assessed as cell growth at 10 uM relative to untreated control; type: functional; settings: read-out: Activity
MCF7 [22] = test: Growth inhibition of human MCF7 cells; type: functional
UO-31 = test: Growth inhibition of human UO31 cells; type: functional
[23] = read-out: LC50 (the source's name)

SMILES: COc1ccc2c(c1)[nH]c1c(C)c(OS(=O)(=O)c3cccc4c(N(C)C)cccc34)ccc12
- growth at 1 µM (LOX IMVI): 31%
- growth at 10 µM (KM12): 6%
- growth at 10 µM (ACHN): 21%
- growth at 0.01 µM (OVCAR-3): 100%
- Activity [1]: inactive
- growth at 0.01 µM (SK-OV-3): 95%
- growth at 0.01 µM (NCI-H226): 88%
- growth at 0.001 µM (OVCAR-8): 107%
- growth at 0.01 µM (MDA-MB-231 [2]): 86%
- growth at 10 µM (COLO 205): 1%
- Activity (PC-3 [3]): Active
- growth at 10 µM (SR [4]): 7%
- growth at 10 µM [5]: -2%
- growth at 0.1 µM (NCI-H460): 98%
- growth at 0.001 µM (PC-3 [6]): 101%
- GI50 (SNB-75 [7]): 4.48 µM
- TGI (SNB-75 [7]): 47.1 µM
- CC50 (SNB-75 [7]; [23]): > 100 µM
- growth at 10 µM (SNB-75 [8]): -12%
- growth at 0.1 µM (DU-145): 103%
- growth at 0.1 µM (HL-60(TB) [9]): 69%
- growth at 1 µM (CAKI-1 [10]): 69%
- growth at 0.01 µM (OVCAR-4): 92%
- growth at 0.001 µM (HL-60(TB) [11]): 88%
- growth at 0.01 µM (M14 [12]): 105%
- growth at 10 µM (SW-620 [13]): 9%
- GI50 (SR [14]): 3.51 µM
- TGI (SR [14]): > 100 µM
- CC50 (SR [14]; [23]): > 100 µM
- growth at 0.01 µM (SW-620 [15]): 104%
- growth at 0.001 µM (IGROV-1): 111%
- GI50 (PC-3 [16]): 1.5 µM
- growth at 0.1 µM (CAKI-1 [17]): 81%
- growth at 10 µM (MDA-MB-231 [18]): 40%
- growth at 0.01 µM [19]: 58%
- growth at 0.01 µM (SNB-19): 88%
- growth at 0.1 µM (OVCAR-5): 103%
- growth at 10 µM (MCF7 [20]): 8%
- growth at 0.001 µM (NCI/ADR-RES): 107%
- growth at 0.1 µM (T47D): 82%
- growth at 1 µM (HCT-116): 25%
- growth at 0.001 µM (SK-MEL-28): 99%
- growth at 0.01 µM (CCRF-CEM): 92%
- growth at 0.01 µM (786-0): 103%
- growth at 10 µM (M14 [21]): 17%
- GI50 (MCF7 [22]): 2.71 µM
- TGI (MCF7 [22]): > 100 µM
- CC50 (MCF7 [22]; [23]): > 100 µM
- GI50 (UO-31): 13.6 µM
- TGI (UO-31): > 100 µM
- CC50 (UO-31; [23]): > 100 µM
